From ChEMBL document CHEMBL1128256, “Synthesis, biological evaluation, and structure analysis of a series of new 1,5-anhydrohexitol nucleosides” (J Med Chem, 1995) come the findings set out here.

The test system of assay [1] is E6SM. As to the kind of experiment: (§1) Tested for the minimum inhibitory concentration required to reduce herpes simplex virus type 2 (HSV-2) strain 196 induced cytopathogenicity by 50%. Conditions: Homo sapiens. It is filed as functional. The procedure, abridged: (§2)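 Inhibition of virus-induced cytopathogenicity in human embryonic skin-muscle (E6SM) fibroblasts seeded in 96-well trays. Viruses were HSV-1 (KOS, F, McIntyre), TK- HSV-1 B2006, TK-/TK+ HSV-1 clinical isolate VMW-1837 and HSV-2 (G, 196, Lyons). […] MCC is the lowest concentration giving microscopically detectable alteration of normal cell morphology; highest concentration tested was 400 µg/mL.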

Assay [2] concerns HEL. As to the kind of experiment: Tested for the inhibitory concentration required to reduce TK+ Varicella-Zoster virus (TK+ VZV) strain OKA plaque formation by 50%. Conditions: Homo sapiens. It is filed as functional, cell-based.
Assay [3] deals with HEL. Description: Tested for the inhibitory concentration required to reduce cytomegalovirus (CMV) strain Davis plaque formation by 50%. It is filed as functional, cell-based. Conditions: Homo sapiens. In outline:
(§3)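 Virus plaque formation assay in human embryonic lung (HEL) cells seeded in 96-well trays. Targets were TK+ VZV (Oka, YS), TK- VZV (07/1, YS/R) and CMV (AD169, Davis). Value is the concentration that reduces plaque number by 50%. Cytotoxicity in HEL cells was taken as the concentration that reduces cell growth by 50%.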

The subject of assay [4] is E6SM. Description: Tested for the minimum inhibitory concentration required to reduce vaccinia virus(VV) induced cytopathogenicity by 50%. It is filed as functional. Conditions: Homo sapiens.
Assay [5] concerns E6SM. Description: Tested for the minimum cytotoxic concentration required to cause a microscopically detectable alteration of normal cell morphology in human embryonic skin muscle (E6SM) fibroblast cell cultures. It is filed as functional. In outline:
as §2

Assay [6] deals with E6SM. As to the kind of experiment: Tested for the minimum inhibitory concentration required to reduce vesicular stomatitis virus(VSV) induced cytopathogenicity by 50%. It is filed as functional. Conditions: Homo sapiens.
For assay [7], the system named is HEL. Description: Tested for the inhibitory concentration required to reduce thymidine kinase deficient Varicella-Zoster virus (TK- VZV) strain YS/R plaque formation by 50%. It is filed as functional, cell-based. The following applies: Homo sapiens.
The subject of assay [8] is HEL. Description: Tested for the inhibitory concentration required to reduce cytomegalovirus (CMV) strain AD-169 plaque formation by 50%. It is filed as functional, cell-based. Conditions: Homo sapiens. The procedure, abridged: as §3
Assay [9] deals with E6SM. As to the kind of experiment: Tested for the minimum inhibitory concentration required to reduce herpes simplex virus type 1 (HSV-1) strain F induced cytopathogenicity by 50%. It is filed as functional. The following applies: Homo sapiens. The procedure, abridged: as §2
In assay [10] the test system is HEL. As to the kind of experiment: Tested for the inhibitory concentration required to reduce thymidine kinase deficient Varicella-Zoster virus (TK- VZV) strain 07/1 plaque formation by 50%. It is filed as functional, cell-based. Conditions: Homo sapiens.
The subject of assay [11] is E6SM. Description: Tested for the minimum inhibitory concentration required to reduce thymidine kinase deficient herpes simplex virus type 1 (TK- HSV-1) strain B2006 induced cytopathogenicity by 50%. It is filed as functional. Conditions: Homo sapiens. The procedure, abridged: as §2
Assay [12] concerns E6SM. As to the kind of experiment: Tested for the minimum inhibitory concentration required to reduce herpes simplex virus type 1 (TK- / TK+ HSV-1) strain VMW-1837 induced cytopathogenicity by 50%. It is filed as functional. The following applies: Homo sapiens. In outline: as §2
Assay [13] deals with E6SM. As to the kind of experiment: Tested for the minimum inhibitory concentration required to reduce herpes simplex virus type 2 (HSV-2) strain G induced cytopathogenicity by 50%. It is filed as functional. Conditions: Homo sapiens. In outline:
as §2

Assay [14] has as its system E6SM. As to the kind of experiment: Tested for the minimum inhibitory concentration required to reduce herpes simplex virus type 1 (HSV-1) strain KOS induced cytopathogenicity by 50%. It is filed as functional. Conditions: Homo sapiens. In outline:
as §2

Assay [15] concerns HEL. Description: Tested for the 50% inhibitory concentration required to reduce TK+ Varicella-Zoster virus (TK+ VZV) strain YS plaque formation by 50%. It is filed as functional, cell-based. Conditions: Homo sapiens. In outline: as §3
Assay [16] deals with E6SM. As to the kind of experiment: Tested for the minimum inhibitory concentration required to reduce herpes simplex virus type 2 (HSV-2) strain Lyons induced cytopathogenicity by 50%. It is filed as functional. The following applies: Homo sapiens. In outline: as §2
The subject of assay [17] is HEL. Description: Tested for the cytotoxic concentration, required to reduce cell growth by 50% in human embryonic lung (HEL) cells. It is filed as functional. The procedure, abridged:
as §3

Assay [18] has as its system E6SM. Description: Tested for the minimum inhibitory concentration required to reduce herpes simplex virus type 1 (HSV-1) strain McIntyre induced cytopathogenicity by 50%. It is filed as functional. Conditions: Homo sapiens. In outline:
as §2

The species named for the next assay is Mus musculus. Description: Inhibition constant assumed to reflect the affinity for the transport site in mouse erythrocytes. It is filed as functional. In outline: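 Thymidine influx competition in erythrocytes from male B6D2F1 mice, 10% hematocrit in buffered saline, room temperature. [methyl-3H]thymidine at 0.1, 0.2, 0.5 and 1 mM, alone or with inhibitor at 0.053–1.05 mM. Influx stopped after 3 s with NBMPR. Pellets extracted in 5% perchloric acid and counted by scintillation. Zero-time trapping subtracted. Duplicate samples. Ki from Dixon plot.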

Assay [19] concerns HEL. As to the kind of experiment: Tested for the inhibitory concentration required to reduce TK+ Varicella-Zoster virus (TK+ VZV) strain YS plaque formation by 50%. It is filed as functional, cell-based. The following applies: Homo sapiens.
Assay [20] has as its system E6SM. The assay is described as §1. The following applies: Homo sapiens. It is filed as functional. This is another data set of the same source.
Assay [21] deals with HEL. Description: Tested for the cytotoxic concentration, required to reduce cell growth by 50% in human embryonic lung (HEL) cells. It is filed as functional. In outline:
as §3

Assay [22] concerns HEL. Description: Tested for the inhibitory concentration required to reduce thymidine kinase deficient Varicella-Zoster virus (TK-VZV) strain 07/1 plaque formation by 50%. It is filed as functional, cell-based. Conditions: Homo sapiens. In outline:
as §3

Assay [23] relates to E6SM. As to the kind of experiment: Tested for the minimum inhibitory concentration required to reduce herpes simplex virus type 1 (HSV-1) strain KOS induced cytopathogenicity by 50%. It is filed as functional. The following applies: Homo sapiens. The procedure, abridged:
as §2

The test system of assay [24] is HEL. Description: Tested for the inhibitory concentration required to reduce cytomegalovirus (CMV) strain AD-169 plaque formation by 50%. It is filed as functional, cell-based. The following applies: Homo sapiens. In outline: as §3
For assay [25], the system named is E6SM. Description: Tested for the minimum inhibitory concentration required to reduce herpes simplex virus type 1 (TK/ TK+HSV-1) strain VMW-1837 induced cytopathogenicity by 50%. It is filed as functional. Conditions: Homo sapiens. In outline:
as §2

Assay [26] has as its system E6SM. Description: Tested for the minimum inhibitory concentration required to reduce vaccinia virus(VV) induced cytopathogenicity by 50%. It is filed as functional. The following applies: Homo sapiens.
For assay [27], the system named is E6SM. As to the kind of experiment: Tested for the minimum cytotoxic concentration required to cause a microscopically detectable alteration of normal cell morphology in human embryonic skin muscle (E6SM) fibroblast cell cultures. It is filed as functional. In outline:
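Cytotoxicity in human embryonic skin-muscle (E6SM) fibroblasts seeded in 96-well trays, scored microscopically as altered normal cell morphology. Tested up to 400 µg/mL.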

Assay [28] has as its system HEL. As to the kind of experiment: Tested for the inhibitory concentration required to reduce cytomegalovirus (CMV) strain Davis plaque formation by 50%. It is filed as functional, cell-based. Conditions: Homo sapiens. In outline:
as §3

The test system of assay [29] is HEL. As to the kind of experiment: Tested for the inhibitory concentration required to reduce TK+ Varicella-Zoster virus (TK+VZV) strain OKA plaque formation by 50%. It is filed as functional, cell-based. The following applies: Homo sapiens. The procedure, abridged: as §3
Assay [30] relates to E6SM. As to the kind of experiment: Tested for the minimum inhibitory concentration required to reduce herpes simplex virus type 2 (HSV-2) strain G induced cytopathogenicity by 50%. It is filed as functional. Conditions: Homo sapiens. In outline:
as §2

Assay [31] deals with HEL. Description: Tested for the inhibitory concentration required to reduce TK+ Varicella-Zoster virus (TK+VZV) strain YS plaque formation by 50%. The following applies: Homo sapiens. It is filed as functional, cell-based. In outline:
as §3

Assay [32] has as its system HEL. Description: Tested for the inhibitory concentration required to reduce thymidine kinase deficient Varicella-Zoster virus (TK-VZV) strain YS/R plaque formation by 50%. It is filed as functional, cell-based. Conditions: Homo sapiens. The procedure, abridged: as §3
Assay [33] deals with E6SM. Description: Tested for the minimum inhibitory concentration required to reduce thymidine kinase deficient herpes simplex virus type 1 (TK-HSV-1) strain B2006 induced cytopathogenicity by 50%. It is filed as functional. The following applies: Homo sapiens. In outline:
as §2

Values after ≈ are worked out from the molar mass of the structure shown.

On to `O=c1[nH]c(=O)n([C@H]2C[C@H](O)[C@@H](CO)O2)cc1I` [IDOXURIDINE], for which the MIC against E6SM [1] was 0.2 mg/L (≈ 0.565 µM); in the assay on E6SM [4], 0.7 mg/L (≈ 1.98 µM); in the assay on E6SM [6] it was > 400 mg/L; against E6SM [9], 0.2 mg/L (≈ 0.565 µM); against E6SM [11], 40 mg/L (≈ 113 µM); in the assay with E6SM [12], 10 mg/L (≈ 28.2 µM). The MIC in the assay with E6SM [13] worked out at 0.2 mg/L (≈ 0.565 µM); against E6SM [14] it was 0.2 mg/L (≈ 0.565 µM); against E6SM [16], 0.2 mg/L (≈ 0.565 µM); with E6SM [18] it was 1 mg/L (≈ 2.82 µM). The IC50 in the assay on HEL [2] was 0.17 mg/L (≈ 0.48 µM); in the assay on HEL [3] it was > 50 mg/L; in the assay with HEL [7], 4 mg/L (≈ 11.3 µM); with HEL [8], 20 mg/L (≈ 56.5 µM); in the assay on HEL [10] it was 4 mg/L (≈ 11.3 µM); with HEL [15], 0.4 mg/L (≈ 1.13 µM). The MCC in the assay on E6SM [5] is > 400 µg/mL. In addition, the CC50 with HEL [17] is > 50 mg/L.
`O=c1[nH]c(=O)n([C@H]2C[C@H](O)[C@@H](CO)O2)cc1/C=C/Br` [BRIVUDINE]: the IC50 with HEL [2] is 0.0007 mg/L (≈ 0.0021 µM); in the assay on HEL [3], > 100 mg/L; in the assay on HEL [7] it was 30 mg/L (≈ 90.1 µM); in the assay with HEL [8] it was > 100 mg/L; in the assay with HEL [10], 8 mg/L (≈ 24 µM); in the assay on HEL [19], 0.0015 mg/L (≈ 0.0045 µM). The MIC against E6SM [4] is 2 mg/L (≈ 6 µM); against E6SM [6] it was > 200 mg/L; in the assay with E6SM [9], 0.004 mg/L (≈ 0.012 µM); in the assay with E6SM [11] it was 40 mg/L (≈ 120 µM); against E6SM [12], 70 mg/L (≈ 210 µM); in the assay with E6SM [13], > 200 mg/L. The MIC in the assay on E6SM [14] was 0.004 mg/L (≈ 0.012 µM); with E6SM [20], 300 mg/L (≈ 901 µM); against E6SM [16], 70 mg/L (≈ 210 µM); against E6SM [18], 0.2 mg/L (≈ 0.6 µM). The MCC in the assay with E6SM [5] was > 400 µg/mL. Affinity in the assay filed under Mus musculus was put at a Ki of 23 µM. For the same compound, the cytotoxic concentration (CC50) in the assay with HEL [17] is > 50 mg/L.
The compound `Nc1ncc2ncn(C3COC(CO)C(O)C3)c2n1` (stereo unspecified) registered a CC50 in the assay with HEL [21] of 140 mg/L (≈ 528 µM). In addition, the half-maximal inhibitory concentration (IC50) is 90 mg/L (≈ 339 µM) in the assay on HEL [22]; > 50 mg/L in the assay with HEL [24]; > 50 mg/L in the assay on HEL [28]; 60 mg/L (≈ 226 µM) with HEL [29]; 80 mg/L (≈ 302 µM) with HEL [31]; 100 mg/L (≈ 377 µM) in the assay with HEL [32]. In addition, the MIC is 20 mg/L (≈ 75.4 µM) in the assay with E6SM [23]; 70 mg/L (≈ 264 µM) in the assay with E6SM [25]; > 200 mg/L against E6SM [26]; > 200 mg/L against E6SM [6]; 20 mg/L (≈ 75.4 µM) in the assay with E6SM [30]; 150 mg/L (≈ 565 µM) with E6SM [33]. Further, in the assay on E6SM [27], the MCC was > 400 µg/mL.
